Columns and labels:
[1] = The compound was tested for the ability to inactivate mouse liver alcohol dehydrogenase in the absence of NAD+K
Procedure, shortened: (§1)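 Mouse liver ADH, fourfold purified ((NH₄)₂SO₄ 45–65% cut, DEAE-cellulose), incubated at about 0.2 mg/mL with 0.2 mM reagent in 0.1 M Na₂P₂O₇ pH 8, 25 °C; coenzyme, when present, added 1 min before inactivator. Apparent second-order rate constant derived assuming reaction first order in reagent.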

[2] = The compound was tested for the ability to inactivate rat liver alcohol dehydrogenase in the absence of NAD+K
Procedure, shortened: (§2)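 Rat liver enzyme purified 15-fold ((NH₄)₂SO₄ 35–75%, DEAE-cellulose). Inactivation with 0.2 mM reagent, 0.1 M pyrophosphate buffer pH 8, 25 °C, enzyme near 0.2 mg/mL; NAD⁺ preincubated 1 min with enzyme before reagent addition. Apparent second-order constants computed on assumption of first-order dependence on reagent.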

[3] = target: T1, Alcohol dehydrogenase (Equus caballus) (UniProt P00327+P00328); experiment: The compound was tested for the ability to inactivate horse liver alcohol dehydrogenase in the absence of NAD+k
[4] = The compound was tested for the ability to inactivate rat liver alcohol dehydrogenase in the presence of 1 mM NAD+K; procedure, shortened: as §2
[5] = The compound was tested for the ability to inactivate mouse liver alcohol dehydrogenase in the presence of 1 mM NAD+K; procedure, shortened: as §1
[6] = target: T1, Alcohol dehydrogenase (Equus caballus); experiment: The compound was tested for the ability to inactivate horse liver alcohol dehydrogenase in the presence of 1 mM NAD+k
[7] = target: T2, Alcohol dehydrogenase (Homo sapiens) (UniProt P07327+P08319+P00325+P00326+P40394+P11766+P28332); experiment: The compound was tested for the ability to inactivate human liver alcohol dehydrogenase in the absence of NAD+K
Procedure, shortened: (§3)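 Human liver ADH, purified on carboxymethyl- and DEAE-cellulose plus (NH₄)₂SO₄ (60%) with 5% ethanol throughout, ethanol dialysed out. Inactivation at 25 °C in 0.1 M Na₂P₂O₇, pH 8, enzyme about 0.2 mg/mL, 0.2 mM reagent; NAD⁺ added 1 min before reagent where used. Apparent second-order constant calculated assuming first order in reagent.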

[8] = target: T2, Alcohol dehydrogenase (Homo sapiens); experiment: The compound was tested for the ability to inactivate human liver alcohol dehydrogenase in the presence of 1 mM NAD+k; procedure, shortened: as §3
[9] = Toxic effect in mice was determined in vivo; assay type: toxicity, organism-based; conditions: mouse
Procedure, shortened: (§4)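 Male Swiss-Webster mice (20–25 g); single i.p. dose of compound suspended in sterile 0.9% saline. Acute lethality scored over 24 h; LD₅₀ with limits at p ≤ 0.05 from three doses on 15 mice.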

[10] = Toxic effect in rats was determined in vivo; assay type: toxicity, organism-based; conditions: rat
Procedure, shortened: (§5)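 Male Sprague-Dawley rats (160–200 g), two per dose; single i.p. dose of compound suspended in sterile 0.9% saline. Acute lethality scored over 24 h after dosing.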

[11] = target: T1, Alcohol dehydrogenase (Equus caballus); experiment: The compound was tested for the ability to inactivate horse liver alcohol dehydrogenase in the presence of 1 mM NAD+; second order rate constant M-1 min-1
[12] = test system: Rattus norvegicus; experiment: In vivo inhibition of ADH activity in rat liver at a dose of 0.48 mM/kg; assay type: functional
Procedure, shortened: (§6)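 Fed male Sprague-Dawley rats (160–200 g) received a single ip saline-suspended reagent dose, then ethanol 2 g/kg ip (40% w/v in saline) 22–24 h afterwards. Liver excised when blood ethanol neared zero, homogenized on ice, centrifuged. Activity = initial rate with ethanol and NAD⁺ minus rate in control assay containing 10 mM pyrazole, expressed per mg protein. Two rats per experiment.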

[13] = test system: Mus musculus; experiment: In vivo inhibition of ADH activity in mice liver at a dose of 0.48 mmol/kg; assay type: functional
Procedure, shortened: (§7)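 Male Swiss-Webster mice (20–25 g), fed, given one ip dose of reagent suspended in sterile 0.9% saline, then ethanol 3 g/kg ip (40% w/v in saline) 22–24 h later. Liver removed once blood ethanol approached zero, chilled, homogenized, clarified by centrifugation. ADH activity taken as initial-velocity difference, ethanol/NAD⁺ assay minus same assay with 10 mM pyrazole, per mg protein. Four or five mice per group.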

[14] = test system: Mus musculus; experiment: In vivo inhibition of recovery of rotarod performance in mice at a dose of 0.48 mM/kg; assay type: functional
Procedure, shortened: (§8)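 Mice trained to hang on a 2-cm rod rotating at 7 rpm, two 15-min periods. Reagent given ip 22 h before ethanol 3 g/kg; five mice per dose, five vehicle controls. Impairment = 100(15 − minutes on rod)/15, probit-transformed; t1/2 for regaining 50% performance by regression. Inhibition = [t1/2(treated) − t1/2(control)]/t1/2(treated).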

[15] = test system: Rattus norvegicus; experiment: In vivo inhibition of rate of ethanol metabolism in rats at dose 0.48 mmol/kg; assay type: functional
Procedure, shortened: (§9)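 Rats (male Sprague-Dawley, fed) pretreated ip with reagent suspended in saline 22–24 h before ethanol 2 g/kg ip. Serial 5 µL tail-vein samples, Ba(OH)₂/ZnSO₄ deproteinization with 1-propanol internal standard, GC-FID. Metabolic rate = blood-ethanol decline slope × ratio of dose to extrapolated zero-time blood level. Two rats per experiment.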

[16] = test system: Mus musculus; experiment: In vivo inhibition of rate of ethanol metabolism in mice at dose 0.48 mmol/kg; assay type: functional
Procedure, shortened: (§10)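 Mice (male Swiss-Webster, fed) dosed ip with reagent in saline 22–24 h before ethanol 3 g/kg ip. Tail-vein blood (5 µL) deproteinized with Ba(OH)₂/ZnSO₄, 1-propanol internal standard, analyzed by GC with flame-ionization detection. Elimination slope fitted excluding absorption (1–2 h), multiplied by r (dose / theoretical zero-time blood level) to give metabolic rate. Four or five mice per group.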

[17] = target: T1, Alcohol dehydrogenase (Equus caballus); experiment: The compound was tested for the ability to inactivate horse liver alcohol dehydrogenase in the presence of 0.2 mM NAD+(K
[18] = test system: Alcohol dehydrogenase (Equus caballus); experiment: The compound was tested for the ability to inactivate horse liver alcohol dehydrogenase in the presence of 0.2 mM NAD+K
[19] = (§11) Percent inhibition of Alcohol dehydrogenase activity in rat liver at dose 0.13 mmol/kg; assay type: tissue-based; procedure, shortened: as §6
[20] = target: T2, Alcohol dehydrogenase (Homo sapiens); experiment: The compound was tested for the ability to inactivate human liver alcohol dehydrogenase in the presence of 1 mM NAD+(K; procedure, shortened: as §3
[21] = target: T2, Alcohol dehydrogenase (Homo sapiens); experiment: The compound was tested for the ability to inactivate human liver alcohol dehydrogenase in the absence of NAD+(K; procedure, shortened: as §3
[22] = target: T1, Alcohol dehydrogenase (Equus caballus); experiment: (§12) The compound was tested for the ability to inactivate horse liver alcohol dehydrogenase in the presence of 0.2 mM NAD+K
[23] = test system: Rattus norvegicus; experiment: Percent inhibition of rate of ethanol metabolism in rats at dose 0.13 mmol/kg; assay type: functional; procedure, shortened: as §9
[24] = test system: Alcohol dehydrogenase (Homo sapiens); experiment: The compound was tested for the ability to inactivate human liver alcohol dehydrogenase in the presence of 0.2 mM NADH(K
[25] = The compound was tested for the ability to inactivate rat liver alcohol dehydrogenase in the presence of NAD+K; procedure, shortened: as §2
[26] = target: T1, Alcohol dehydrogenase (Equus caballus); experiment: The compound was tested for the ability to inactivate horse liver alcohol dehydrogenase in the presence of 1 mM NAD+K
[27] = test system: Mus musculus; experiment: Percent inhibition of rate of ethanol metabolism in mice at dose 0.13 mmol/kg; assay type: functional; procedure, shortened: as §10
[28] = target: T1, Alcohol dehydrogenase (Equus caballus); experiment: The compound was tested for the ability to inactivate horse liver alcohol dehydrogenase in the presence of 1 mM NAD+(K
[29] = target: T1, Alcohol dehydrogenase (Equus caballus); experiment: The compound was tested for the ability to inactivate horse liver alcohol dehydrogenase in the absence of NAD+(K
[30] = Percent inhibition of Alcohol dehydrogenase activity in mice liver at dose 0.13 mmol/kg; assay type: tissue-based; procedure, shortened: as §7
[31] = test system: Mus musculus; experiment: Percent inhibition of recovery of rotarod performance in mice at dose 0.13 mmol/kg; assay type: functional; procedure, shortened: as §8
[32] = target: T2, Alcohol dehydrogenase (Homo sapiens); experiment: The compound was tested for the ability to inactivate human liver alcohol dehydrogenase in the presence of 1 mM NAD+K; procedure, shortened: as §3
[33] = as §11; assay type: tissue-based; remark: listed apart in the source
Procedure, shortened: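 Male Sprague-Dawley rats (160–200 g), two per experiment; compound suspended in sterile 0.9% saline, single i.p. dose 22–24 h before i.p. ethanol 2 g/kg (40% w/v in saline). Tail-vein blood ethanol by GC (1-propanol internal standard); elimination rate = β slope × dose/extrapolated zero-time level. Liver ADH afterwards: homogenate activity with ethanol/NAD⁺ minus 10 mM pyrazole control, per mg protein.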

[34] = Toxic effect in rats; assay type: toxicity, organism-based; conditions: rat, in vivo; procedure, shortened: as §5
[35] = as §12
[36] = Toxic effect in mice; assay type: toxicity, organism-based; conditions: mouse, in vivo; procedure, shortened: as §4

Row | Rate constant [1] [M⁻¹ s⁻¹] | Rate constant [3] [M⁻¹ s⁻¹] | Rate constant [4] [M⁻¹ s⁻¹] | Rate constant [5] [M⁻¹ s⁻¹] | Rate constant [6] [M⁻¹ s⁻¹] | Rate constant [22] [M⁻¹ s⁻¹] | SMILES | Rate constant [2] [M⁻¹ s⁻¹] | Rate constant [7] [M⁻¹ s⁻¹] | other results
1 | 0.717 | 2.33 | 0.417 | 0.105 | 0.4 | – | O=C(CBr)Nc1ccc(-c2ccc(C(=O)O)cc2)cc1 | 0.483 | 0.833 | Rate constant [8]: 58.3 M⁻¹ s⁻¹
2 | – | – | – | – | – | – | CC(=O)Nc1ccc(CCCC(N)=O)cc1 | – | – | LD50 [9]: > 480 µmol/kg; LD50 [10]: > 480 µmol/kg; Activity [11]: 1500; Inhibition [12]: 8%; inhibition in vivo at 480 µmol/kg [13]: 43%; Inhibition [14]: 60%; inhibition in vivo at 480 µmol/kg [15]: 0%; inhibition in vivo at 480 µmol/kg [16]: 60%
3 | 0.633 | 1.67 | 0.533 | 0.233 | 2 | 0.25 | O=C(O)CCCc1ccc(NC(=O)CBr)cc1 | – | – | Rate constant [17]: 0.25 M⁻¹ s⁻¹; Rate constant [18]: 0.25 M⁻¹ s⁻¹; inhibition [19]: 27%; Rate constant [20]: 2.33 M⁻¹ s⁻¹; Rate constant [21]: 0.183 M⁻¹ s⁻¹; inhibition in vivo at 130 µmol/kg [23]: 24%; Rate constant [24]: 0.085 M⁻¹ s⁻¹; Rate constant [25]: 0.533 M⁻¹ s⁻¹
4 | 0.147 | 0.717 | 0.0667 | – | 0.05 | – | O=C(O)CCCCCCCCCCNC(=O)CBr | 0.152 | 3.83 | Rate constant [8]: 23.3 M⁻¹ s⁻¹
5 | – | – | – | – | – | 0.0267 | NC(=O)CCCc1ccc(NC(=O)CCl)cc1 | – | – | Rate constant [26]: 0.0417 M⁻¹ s⁻¹

Row | SMILES | Rate constant [1] [M⁻¹ s⁻¹] | Rate constant [3] [M⁻¹ s⁻¹] | Rate constant [4] [M⁻¹ s⁻¹] | Rate constant [5] [M⁻¹ s⁻¹] | Rate constant [6] [M⁻¹ s⁻¹] | Rate constant [22] [M⁻¹ s⁻¹] | Rate constant [2] [M⁻¹ s⁻¹] | Rate constant [7] [M⁻¹ s⁻¹] | other results
6 | O=C(O)CBr | 0.163 | 0.138 | 0.0133 | – | 0.0015 | – | 0.217 | 0.0133 | –
7 | NC(=O)CCCc1ccc(NC(=O)CBr)cc1 | 0.6 | – | 1.17 | 1 | – | 2.67 | 0.583 | 0.09 | inhibition in vivo at 130 µmol/kg [27]: 20%; Rate constant [28]: 3.17 M⁻¹ s⁻¹; Rate constant [29]: 0.667 M⁻¹ s⁻¹; inhibition [30]: 21%; inhibition in vivo at 130 µmol/kg [31]: 58%; Rate constant [32]: 5.33 M⁻¹ s⁻¹; inhibition [33]: 21%; LD50 [34]: 130 µmol/kg; Rate constant [35]: 2.67 M⁻¹ s⁻¹; inhibition in vivo at 130 µmol/kg [23]: 26%; LD50 [36]: 210 µmol/kg

Source: ChEMBL document CHEMBL1121913, “Inactivation of liver alcohol dehydrogenases and inhibition of ethanol metabolism by ambivalent active-site-directed reagents” (J Med Chem, 1981)
